Assay results of several laboratories.
Target: Calcium/calmodulin-dependent protein kinase type 1 (CAMK1, Homo sapiens, UniProt Q14012)

Compound	test	conditions	measurement	result
CS(=O)(=O)c1cc(C2(NC(=O)c3cncc4c3cnn4-c3ccc(F)cc3)CC2)ccn1	cell-free assay, competition with immobilised ligand	1 µM	remaining binding	65%
Oc1cccc(-c2nc(N3CCOCC3)c3oc4ncccc4c3n2)c1	enzyme activity, inhibitor	10 µM	remaining activity	99%
CN1CC(Oc2cnc(C#N)cc2-c2ccn3nc(NC(=O)C4CC4)cc3c2)C1	enzyme activity, inhibitor	1 µM	inhibition	1%
NS(=O)(=O)c1cc(NC(=O)Cc2ccccc2)ccc1Oc1cccc(Cl)c1	cell-free assay, competition with immobilised ligand	1 µM	remaining binding	90%
Cn1c(=O)n(-c2ccc(C(C)(C)C#N)cc2)c2c3cc(-c4cnc5ccccc5c4)ccc3ncc21	enzyme activity, inhibitor	10 µM	remaining activity	100%
O=C(Nc1cnn(-c2csc(C(=O)NC3COC3)c2)c1)Nc1c(F)cccc1Cl	enzyme activity, inhibitor	5 µM	remaining activity	98%
c1ccc(CNc2nc(N3CCOc4ccccc43)nc3c2CCCC3)cc1	target engagement in cells, inhibitor, chemoproteomics	20 mM	inhibition	1.2%
CCCOc1ccc(OC)c(F)c1C(=O)c1ccc(C(=O)N[C@@H]2CNC[C@H]2NC(=O)c2ccc3[nH]ncc3c2)cc1	enzyme activity, inhibitor	10 µM	remaining activity	34%
O=C(O)[C@@H]1[C@@H](Cn2nnc3ccccc3c2=O)CC[C@H]1C(=O)c1ccc(OCCC2CCOCC2)cc1	cell-free assay, competition with immobilised ligand	1 µM	remaining binding	92%
COc1cc(-c2cc(-c3ccc(N4CCNCC4)cc3)cnc2C)cc(OC)c1OC	enzyme activity, inhibitor	1 µM	inhibition	1%
Cc1cc(NC(=O)c2cccc3cc(-c4cccc5[nH]nc(N)c45)ccc23)ccc1F	enzyme activity, inhibitor	0.1 µM	activity vs control	116%
CCN(CC)CCNC(=O)c1c(C)[nH]c(/C=C2\C(=O)Nc3ccc(F)cc32)c1C	enzyme activity, inhibitor	0.3 µM	inhibition	21%
COc1cc(Nc2cnc(C#N)c(O[C@H](C)CN(C)C)n2)ncc1-c1cnn(C)c1	enzyme activity, inhibitor, radiometric	10 µM	remaining activity	95%
O=C(Nc1cccnn1)N1CC(C/C=C/c2cncc(Oc3ccc(C(F)(F)F)cn3)n2)C1	cell-free assay, competition with immobilised ligand	1 µM	remaining binding	100%
CC(C)c1ccc(NC(=O)c2cccs2)c(-c2nc3ccccc3[nH]c2=O)c1	enzyme activity, inhibitor	1 µM	activity vs control	104%
CNC(=O)c1cc(Oc2ccc(NC(=O)Nc3ccc(Cl)c(C(F)(F)F)c3)cc2)ccn1	enzyme activity, inhibitor	10 µM	inhibition	9%
CCCS(=O)(=O)Nc1ccc(F)c(C(=O)c2c[nH]c3ncc(-c4ccc(Cl)cc4)cc23)c1F	enzyme activity, inhibitor	1 µM	inhibition	< 10%
CC(C)(C)C(=O)c1sc(NC2CCCCC2)nc1N	enzyme activity, inhibitor	10 µM	remaining activity	109%
Cc1cc(-n2nc(Cc3cc(F)cc(C(F)(F)F)c3)nc2C)ccc1C(N)=O	cell-free assay, competition with immobilised ligand	1 µM	remaining binding	90%
COc1cc2c(Nc3ccc(Br)cc3F)ncnc2cc1OCC1CCN(C)CC1	cell-free assay	0.5 µM	remaining signal	81.6%
Cc1ccc(Nc2nccc(N(C)c3ccc4c(C)n(C)nc4c3)n2)cc1S(N)(=O)=O	enzyme activity, inhibitor	10 µM	inhibition	52%
Oc1cccc(-c2nc(N3CCOCC3)c3oc4ncccc4c3n2)c1	cell-free assay	0.5 µM	remaining signal	101%
Cc1nc(N2CC[C@@H](O)C2)ncc1-c1cc(C(F)(F)F)cc2[nH]ncc12	cell-free assay, competition with immobilised ligand	1 µM	remaining binding	100%
CC(C)(O)[C@H]1CC[C@H](Nc2ccc3ncc(-c4cccc(C(F)(F)F)c4)n3n2)CC1	enzyme activity, inhibitor	1 µM	remaining activity	100%
Nc1nc(NC2CCCCC2)sc1C(=O)c1ccccc1	enzyme activity, inhibitor	10 µM	remaining activity	86%
CN(C)C(=O)Cn1cc(-c2nc([C@@](C)(c3ccc(-c4cnc(N)nc4)cc3)C3CC3)no2)cn1	cell-free assay, competition with immobilised ligand	1 µM	remaining binding	100%
O=C1NC(=O)c2cc(Nc3ccc(F)cc3)c(Nc3ccc(F)cc3)cc21	cell-free assay	0.5 µM	remaining signal	104%
CS(=O)(=O)N1CCCC(NC(=O)[C@H](CCC2CCCCC2)NC(=O)c2ccc(CNc3ncnc4c3nnn4-c3ccccc3)cc2)C1 (some centres unmarked)	cell-free assay, competition with immobilised ligand	0.1 µM	remaining binding	96%
Cc1cnc(NC2CCOCC2)nc1-n1cnc(C(=O)NC(CN)c2cc(F)cc(Cl)c2)c1 (centres unmarked)	enzyme activity, inhibitor, radiometric	1 µM	remaining activity	88%
